{"source": "ChEMBL document CHEMBL1781954", "about": "“Synthesis and antitumor activity of novel pyrido[2,3-d][1,2,4]triazolo[4,3-a]pyrimidin-5-one derivatives” (Eur J Med Chem, 2011)", "tested_on": "MCF7", "test": "Cytotoxicity against human MCF7 cells assessed as inhibition of cell viability after 48 hrs by Sulforhodamine B assay", "assay_type": "functional, cell-based", "conditions": "MCF7, 48 h", "summary_of_the_method": "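MCF7 cells seeded at 10⁴ cells/well and left 24 h to attach. Compounds in DMSO diluted with saline were added at 0, 1, 2.5, 5 and 10 (triplicate wells per dose). After 48 h at 37 °C in 5% CO₂, cells were fixed with trichloroacetic acid and stained 30 min with 0.4% SRB in 1% acetic acid. Bound dye was recovered in Tris-EDTA and read on an ELISA reader. IC50 was taken from surviving fraction versus concentration curves.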", "data": [{"compound": "O=c1[nH]c(=S)[nH]c2nc(-c3ccccc3)cc(-c3ccc(Cl)cc3)c12", "values": [{"measurement": "IC50", "result": 5.11, "unit": "µg/mL"}]}, {"compound": "CCOC(=O)CSc1n[nH]c2nc3nc(-c4ccccc4)cc(-c4ccc(Cl)cc4)c3c(=O)n12", "values": [{"measurement": "IC50", "result": 4.5, "unit": "µg/mL"}]}, {"compound": "CCSc1n[nH]c2nc3nc(-c4ccccc4)cc(-c4ccc(Cl)cc4)c3c(=O)n12", "values": [{"measurement": "IC50", "result": 5.2, "unit": "µg/mL"}]}, {"compound": "Cc1ccc(-c2n[nH]c3nc4nc(-c5ccccc5)cc(-c5ccc(Cl)cc5)c4c(=O)n23)cc1", "values": [{"measurement": "IC50", "result": 9.07, "unit": "µg/mL"}]}, {"compound": "CCc1n[nH]c2nc3nc(-c4ccccc4)cc(-c4ccc(Cl)cc4)c3c(=O)n12", "values": [{"measurement": "IC50", "result": 14, "unit": "µg/mL"}]}, {"compound": "O=c1c2c(-c3ccc(Cl)cc3)cc(-c3ccccc3)nc2nc2[nH]nc(-c3ccccc3)n12", "values": [{"measurement": "IC50", "result": 9.22, "unit": "µg/mL"}]}, {"compound": "O=c1c2c(-c3ccc(Cl)cc3)cc(-c3ccccc3)nc2nc2[nH]nc(SCc3ccccc3)n12", "values": [{"measurement": "IC50", "result": 12.6, "unit": "µg/mL"}]}, {"compound": "O=c1c2c(-c3ccc(Cl)cc3)cc(-c3ccccc3)nc2nc2[nH]ncn12", "values": [{"measurement": "IC50", "result": 21.6, "unit": "µg/mL"}]}, {"compound": "O=c1c2c(-c3ccc(Cl)cc3)cc(-c3ccccc3)nc2nc2[nH][nH]c(=S)n12", "values": [{"measurement": "IC50", "result": 6.78, "unit": "µg/mL"}]}, {"compound": "O=c1c2c(-c3ccc(Cl)cc3)cc(-c3ccccc3)nc2nc2[nH]nc(CCl)n12", "values": [{"measurement": "IC50", "result": 11.7, "unit": "µg/mL"}]}, {"compound": "Cc1n[nH]c2nc3nc(-c4ccccc4)cc(-c4ccc(Cl)cc4)c3c(=O)n12", "values": [{"measurement": "IC50", "result": "> 50", "unit": "µg/mL"}]}, {"compound": "Nc1n[nH]c2nc3nc(-c4ccccc4)cc(-c4ccc(Cl)cc4)c3c(=O)n12", "values": [{"measurement": "IC50", "result": 3.74, "unit": "µg/mL"}]}, {"compound": "O=c1[nH][nH]c2nc3nc(-c4ccccc4)cc(-c4ccc(Cl)cc4)c3c(=O)n12", "values": [{"measurement": "IC50", "result": 24.3, "unit": "µg/mL"}]}, {"compound": "CSc1n[nH]c2nc3nc(-c4ccccc4)cc(-c4ccc(Cl)cc4)c3c(=O)n12", "values": [{"measurement": "IC50", "result": 3.89, "unit": "µg/mL"}]}]}
